Paper PMC5167571 (Molecular pharmaceutics, 2015)
Starred links: 1 amine or outer side, 2 acyl side, 3 side chain; linkers in the order of their positions; H or OH if unused. Non-standard residues stand in square brackets, D forms with d. Residues, ends and D or L forms follow the SMILES beside them. *: point of attachment. DOTA = O=C(O)CN1CCN(CC(=O)O)CCN(CC(=O)*)CCN(CC(=O)O)CC1; Acryloyl(3-(3-pyridyl),E) = O=C(/C=C/c1cccnc1)*; X1 = O=C(Cc1ccc(N[*:1])cc1)[*:2]; Aad = N[C@@H](CCCC(=O)O)C(=O)O; NH(2-Me-phenyl) = Cc1ccccc1N*; PEG4 = NCCOCCOCCOCCOCCC(=O)O; Ac6c = NC1(C(=O)O)CCCCC1; CO = O=C([*:1])[*:2]

Tests used:
VLA-4 (integrin α4β1) = VLA-4 (integrin α4β1) (Mus musculus, UniProt P09055+Q00651); assay: Competitive binding assay with ^64Cu-NODAGA-PEG4-LLP2A in B16F10 melanoma cells; settings: VLA-4, B16F10 cells; Ki of Ga conjugate vs Kd of Lu conjugate
Method in brief: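 Both assays used B16F10 cells (10⁵/well, seeded 24 h earlier) in HBSS/0.1% BSA/1 mM Mn²⁺ on ice. […] Kd: ¹⁷⁷Lu conjugate (0.2–40 nM), 2 h, n = 3, with nonspecific binding from a 15 μg LLP2A-PEG₄ block. Cell-bound counts were normalized to BCA protein and fitted for Kd and Ki.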

[1] = Biodistribution of ^68Ga-DOTA-PEG4-LLP2A; assay type: in vivo, mouse; settings: C57BL/6, mouse, iv, 5.55 MBq, total radioactivity
Method in brief: (§1)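 Mice bearing s.c. right-shoulder B16F10 tumors (10⁶ cells in PBS) received the ⁶⁸Ga tracer i.v. (5.55 MBq, 277 ng), n = 4 per group. They were sacrificed at 1 h. A blocking group received tracer premixed with 100 μg LLP2A-PEG₄. Tissues and tumor were weighed and γ-counted, and decay-corrected %ID/g was calculated against a standard. Data are mean ± SD.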

[2] = tested on: B16F10 tumor-bearing C57BL/6 mice; assay: Biodistribution of ^68Ga-DOTA-PEG4-LLP2A; assay type: in vivo, mouse; settings: 360-fold excess of LLP2A-PEG4 (100 μg), 1 h
Method in brief: as §1

B16F10 cells = assay: Internalization assay; assay type: cell-based, mouse; settings: 37 °C; for Internalized agent: 12 ng/well, n = 3
[3] = Biodistribution of ^177Lu-DOTA-PEG4-LLP2A; assay type: in vivo, mouse; settings: C57BL/6, mouse, iv, 3.6 MBq, total radioactivity
Method in brief: (§2)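 B16F10 cells (10⁶ in PBS) were implanted s.c. in the right shoulder of 6–8-week-old C57BL/6 mice. ¹⁷⁷Lu conjugate (3.6 MBq, 90 ng) was given i.v., n = 5 per group. Animals were killed at 4, 24, 48, 72 and 96 h. Blood, organs, muscle, bone and tumor were weighed and γ-counted. Values are decay-corrected %ID/g against an injected-dose standard, shown as tumor/blood and tumor/muscle ratios, mean ± SD.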

[4] = tested on: B16F10 tumor-bearing C57BL/6 mice; assay: Biodistribution of ^177Lu-DOTA-PEG4-LLP2A; assay type: in vivo, mouse; settings: 4 h postinjection, i.v.
Method in brief: as §2

Sequence of VLA-4 (integrin α4β1) (Q00651 41-1039): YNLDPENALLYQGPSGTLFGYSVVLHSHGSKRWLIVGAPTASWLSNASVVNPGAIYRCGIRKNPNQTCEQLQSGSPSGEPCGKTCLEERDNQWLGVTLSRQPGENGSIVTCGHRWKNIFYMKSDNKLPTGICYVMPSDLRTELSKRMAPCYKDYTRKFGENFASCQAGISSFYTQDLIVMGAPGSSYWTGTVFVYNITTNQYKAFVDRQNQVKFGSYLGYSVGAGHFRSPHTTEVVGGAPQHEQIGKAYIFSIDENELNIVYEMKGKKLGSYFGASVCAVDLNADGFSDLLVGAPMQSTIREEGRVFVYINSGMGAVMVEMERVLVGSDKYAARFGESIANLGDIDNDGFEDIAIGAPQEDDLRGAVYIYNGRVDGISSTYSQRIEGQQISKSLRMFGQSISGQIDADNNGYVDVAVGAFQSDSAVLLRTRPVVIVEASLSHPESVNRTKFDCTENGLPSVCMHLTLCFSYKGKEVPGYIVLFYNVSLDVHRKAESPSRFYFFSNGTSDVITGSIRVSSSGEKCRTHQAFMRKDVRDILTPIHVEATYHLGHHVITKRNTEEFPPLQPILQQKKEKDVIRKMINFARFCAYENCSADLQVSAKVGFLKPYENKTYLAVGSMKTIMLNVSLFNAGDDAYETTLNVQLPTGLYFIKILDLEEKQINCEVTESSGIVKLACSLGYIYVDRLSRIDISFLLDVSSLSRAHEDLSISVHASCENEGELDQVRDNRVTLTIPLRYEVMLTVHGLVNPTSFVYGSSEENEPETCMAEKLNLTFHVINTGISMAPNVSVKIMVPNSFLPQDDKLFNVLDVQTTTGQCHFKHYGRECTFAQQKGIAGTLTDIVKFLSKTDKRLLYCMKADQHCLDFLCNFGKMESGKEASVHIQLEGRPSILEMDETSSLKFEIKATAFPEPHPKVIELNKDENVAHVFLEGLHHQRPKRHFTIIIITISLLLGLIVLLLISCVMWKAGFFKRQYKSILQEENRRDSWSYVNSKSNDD
Sequence of VLA-4 (integrin α4β1) (P09055 21-798): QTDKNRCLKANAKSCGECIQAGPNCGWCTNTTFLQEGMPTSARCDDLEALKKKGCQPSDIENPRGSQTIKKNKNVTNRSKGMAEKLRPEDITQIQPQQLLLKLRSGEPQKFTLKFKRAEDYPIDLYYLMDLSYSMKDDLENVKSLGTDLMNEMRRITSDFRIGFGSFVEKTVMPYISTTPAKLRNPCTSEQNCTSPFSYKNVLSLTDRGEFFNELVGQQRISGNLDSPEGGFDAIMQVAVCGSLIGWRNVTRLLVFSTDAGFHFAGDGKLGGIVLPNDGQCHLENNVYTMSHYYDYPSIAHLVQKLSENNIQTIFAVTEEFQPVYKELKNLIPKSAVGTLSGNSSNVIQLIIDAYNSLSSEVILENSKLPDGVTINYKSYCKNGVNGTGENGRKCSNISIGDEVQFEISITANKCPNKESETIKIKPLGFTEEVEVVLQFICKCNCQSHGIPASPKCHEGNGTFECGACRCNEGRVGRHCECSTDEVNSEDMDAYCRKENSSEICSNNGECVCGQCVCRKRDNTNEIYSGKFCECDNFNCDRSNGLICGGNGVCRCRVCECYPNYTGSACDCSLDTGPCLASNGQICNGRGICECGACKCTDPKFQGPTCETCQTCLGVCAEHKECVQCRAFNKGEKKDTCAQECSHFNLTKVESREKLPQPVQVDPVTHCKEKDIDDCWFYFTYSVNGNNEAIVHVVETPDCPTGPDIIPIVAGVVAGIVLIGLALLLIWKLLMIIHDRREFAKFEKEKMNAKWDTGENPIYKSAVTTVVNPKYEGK

## Cc1ccccc1NC(=O)Nc1ccc(CC(=O)N[C@@H](CCCCNC(=O)/C=C/c2cccnc2)C(=O)N[C@@H](CCCC(=O)O)C(=O)NC2(C(=O)NCCOCCOCCOCCOCCC(=O)N[C@@H](CCCCNC(=O)CN3CCN(CC(=O)O)CCN(CC(=O)O)CCN(CC(=O)O)CC3)C(N)=O)CCCCC2)cc1 [^68Ga-DOTA-PEG4-LLP2A, metal not drawn] ({NH(2-Me-phenyl)-CO}-[X1]K(Acryloyl(3-(3-pyridyl),E))[Aad][Ac6c][PEG4]K(DOTA)-NH2; N-terminus and C-terminus assumed)
VLA-4 (integrin α4β1)
  fold higher affinity than the ^177Lu-labeled conjugate: 3 fold
[1]; bone marrow
  tissue uptake at 1 h: 3.2 ± 0.7 %ID/g
[1]; kidneys
  tissue uptake at 1 h: 3.7 ± 0.9 %ID/g
[1]; liver
  tissue uptake at 1 h: 1.9 ± 0.4 %ID/g
[1]; spleen
  tissue uptake at 1 h: 5.4 ± 1.7 %ID/g
[1]; thymus
  tissue uptake at 1 h: 4.6 ± 0.5 %ID/g
[1]; tumor
  tissue uptake at 1 h: 9.1 ± 0.9 %ID/g
[1]; tumor/blood
  tissue to tissue ratio at 1 h: 5.8 ± 1.5
[1]; tumor/muscle
  tissue to tissue ratio at 1 h: 9.7 ± 1.5
[2]
  uptake in blocking study: reduction of uptake

## Cc1ccccc1NC(=O)Nc1ccc(CC(=O)N[C@@H](CCCCNC(=O)/C=C/c2cccnc2)C(=O)N[C@@H](CCCC(=O)O)C(=O)NC2(C(=O)NCCOCCOCCOCCOCCC(=O)N[C@@H](CCCCNC(=O)CN3CCN(CC(=O)O)CCN(CC(=O)O)CCN(CC(=O)O)CC3)C(N)=O)CCCCC2)cc1 [^177Lu-DOTA-PEG4-LLP2A, metal not drawn] ({NH(2-Me-phenyl)-CO}-[X1]K(Acryloyl(3-(3-pyridyl),E))[Aad][Ac6c][PEG4]K(DOTA)-NH2; N-terminus and C-terminus assumed)
B16F10 cells; 30 min (maximum uptake)
  Internalized agent: 341 ± 110 fmol/mg
B16F10 cells; 2 h
  Internalized agent: 343 ± 53 fmol/mg
B16F10 cells; 4 h
  Internalized agent: 303 ± 41 fmol/mg
B16F10 cells; internalized rapidly
  time to internalization post addition: < 15 min
[3]; bone (likely bone marrow)
  tissue uptake at 4 h: 10.1 ± 3.5 %ID/g
[3]; bone
  tissue uptake at 24 h: 4.1 ± 0.4 %ID/g
  tissue uptake at 48 h: 2.7 ± 0.6 %ID/g
  tissue uptake at 72 h: 2.2 ± 0.5 %ID/g
  tissue uptake at 96 h: 1.6 ± 0.6 %ID/g
[3]; kidney
  tissue uptake at 24 h: 2.4 ± 0.3 %ID/g
[3]; kidneys
  tissue uptake at 4 h: 6.5 ± 1.5 %ID/g
[3]; liver
  tissue uptake at 4 h: 2.8 ± 0.4 %ID/g
  tissue uptake at 24 h: 1 ± 0.1 %ID/g
[3]; lungs
  tissue uptake at 4 h: 5.9 ± 0.8 %ID/g
[3]; spleen
  tissue uptake at 4 h: 27.1 ± 3.1 %ID/g
  tissue uptake at 24 h: 10.1 ± 4.1 %ID/g
  tissue uptake at 48 h: 7.4 ± 1.4 %ID/g
  tissue uptake at 72 h: 4.7 ± 1.5 %ID/g
  tissue uptake at 96 h: 3.7 ± 1.1 %ID/g
[3]; thymus
  tissue uptake at 4 h: 9.7 ± 1.7 %ID/g
  tissue uptake at 24 h: 5.6 ± 0.9 %ID/g
  tissue uptake at 48 h: 4.1 ± 0.2 %ID/g
  tissue uptake at 72 h: 2.7 ± 0.5 %ID/g
  tissue uptake at 96 h: 1.7 ± 0.2 %ID/g
[3]; tumor
  tissue uptake at 4 h: 31.5 ± 7.8 %ID/g
  tissue uptake at 24 h: 5.4 ± 1.5 %ID/g
  tissue uptake at 48 h: 1.7 ± 0.4 %ID/g
  tissue uptake at 72 h: 0.9 ± 0.4 %ID/g
  tissue uptake at 96 h: 0.4 ± 0.07 %ID/g
[3]; tumor/blood
  tissue to tissue ratio at 4 h: 36 ± 10
  tissue to tissue ratio at 24 h: 186 ± 26
  tissue to tissue ratio at 48 h: 61 ± 13
  tissue to tissue ratio at 72 h: 35 ± 37
  tissue to tissue ratio at 96 h: 25 ± 16
[3]; tumor/muscle
  tissue to tissue ratio at 4 h: 21 ± 7
  tissue to tissue ratio at 24 h: 18 ± 3
  tissue to tissue ratio at 48 h: 9 ± 1
  tissue to tissue ratio at 72 h: 6 ± 3
  tissue to tissue ratio at 96 h: 3 ± 0.4
[4]; 3.6 MBq, 90 ng, n = 5, mean ± SD
  tumor uptake: 31.3 ± 7.8 % ID/g
[4]; n = 5
  uptake in the muscle, heart, and blood: minimal uptake
